In ChEMBL document CHEMBL1122418, “Synthesis of 3-hydroxy-3-cyclohexylbutyric acid derivatives. 2. Cyclic analogues of mevalonic acid” (1983) one finds inhibition data, which are given here for five compounds.

Type in all cases: functional
The species named for test [1] is Rattus norvegicus. In words: Percent inhibition of [14C]acetate incorporation into long-chain fatty acids, after incubation with rat liver slices at 5x10E-4 M concentration. An outline of the steps: (§1)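 Rat liver slices (250 mg) incubated in 4 mL Krebs-Ringer bicarbonate buffer, pH 7.4, with 4 mM [2-14C]acetate, with or without test compound; label recovered in CO2, long-chain fatty acids and cholesterol measured and inhibition calculated against untreated slices. Values are arithmetic means of three determinations.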

The species entered for test [2] is Rattus norvegicus. In words: Percent inhibition of [14C]acetate incorporation into cholesterol, after incubation with rat liver slices at 5x10E-4 M concentration. The procedure, abridged: as §1
Test [3] is filed under the species Rattus norvegicus. The experiment in a line: Percent inhibition of [14C]acetate incorporation into CO2, after incubation with rat liver slices at 5x10E-4 M concentration. An outline of the steps: as §1
For test [4], the species on record is Rattus norvegicus. The experiment in a line: Percent inhibition of [14C]acetate incorporation into cholesterol, after incubation with rat liver slices at 5x10E-3 M concentration. An outline of the steps: as §1
The species named for test [5] is Rattus norvegicus. In words: Percent inhibition of [14C]acetate incorporation into long-chain fatty acids, after incubation with rat liver slices at 5x10E-3 M concentration. The procedure, abridged: as §1
The species named for test [6] is Rattus norvegicus. The experiment in a line: Percent inhibition of [14C]acetate incorporation into CO2, after incubation with rat liver slices at 5x10E-3 M concentration. An outline of the steps:
as §1

Structures are written as SMILES.

For `CO[C@H]1CCCC[C@H]1C(C)(O)CC(=O)O` (some centres undefined), the values for the inhibition at 500 µM in the test filed under Rattus norvegicus [1], in the test listed under Rattus norvegicus [2] and in the test listed under Rattus norvegicus [3] were 57%, 25% and 39%, respectively.

`CC1CC(=O)O[C@H]2CCCC[C@@H]12` (some centres undefined): the inhibition (usually the percentage by which the read-out fell short of the control) at 5000 µM in the test listed under Rattus norvegicus [4] is 39%; in the test listed under Rattus norvegicus [5], 62%; in the test listed under Rattus norvegicus [6], 24%. The inhibition at 500 µM in the test filed under Rattus norvegicus [1], in the test filed under Rattus norvegicus [2] and in the test listed under Rattus norvegicus [3] was 10% each time.

As for `CC1(O)CC(=O)O[C@H]2CCCC[C@H]21` (some centres undefined), the inhibition at 5000 µM in the test listed under Rattus norvegicus [4] amounted to 22%; in the test listed under Rattus norvegicus [5], 47%; in the test listed under Rattus norvegicus [6], 37%. Also, the inhibition at 500 µM in the test filed under Rattus norvegicus [1], in the test filed under Rattus norvegicus [2] and in the test listed under Rattus norvegicus [3] was 10% in each case.

As for `CC(O)(CC(=O)O)[C@@H]1CCCC[C@@H]1O` (some centres undefined), the inhibition at 5000 µM in the test filed under Rattus norvegicus [4] is 50%; in the test listed under Rattus norvegicus [5] it was 68%; in the test listed under Rattus norvegicus [6] it was 62%. Also, the inhibition at 500 µM in the test filed under Rattus norvegicus [1], in the test filed under Rattus norvegicus [2] and in the test filed under Rattus norvegicus [3] was 10% throughout.

For the compound `CC(O)(CC(=O)O)C1CCCCC1` (centres undefined) [CYCLOBUTOIC ACID], the results for the inhibition at 500 µM in the test filed under Rattus norvegicus [1], in the test filed under Rattus norvegicus [2] and in the test listed under Rattus norvegicus [3] were 72%, 32% and 62%, respectively.
